Experimental data as given in PMC3912990 (Current biology : CB, 2014).

Key:
Assay in all cases: FLIPR intracellular Ca2+, agonist mode
Type in all cases: cell-based
κ-opioid receptor = κ-opioid receptor (Homo sapiens, UniProt P41145)
Summary of the method: (§1)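 Human opioid receptor cDNA in pcDNA3.1(−), stably expressed in HEK293T cells grown in DMEM with 10% FBS. Test compound was dissolved in DMSO, diluted in FLIPR buffer and added automatically within 4 sec. Intracellular Ca2+ was monitored over 4 min (excitation 488 nm, emission 520 nm), and data were recorded as fluorescence (arbitrary units) versus time.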

μ-opioid receptor = μ-opioid receptor (Homo sapiens, UniProt P35372); conditions: stable HEK293T line
Chain of μ-opioid receptor (P35372 whole entry): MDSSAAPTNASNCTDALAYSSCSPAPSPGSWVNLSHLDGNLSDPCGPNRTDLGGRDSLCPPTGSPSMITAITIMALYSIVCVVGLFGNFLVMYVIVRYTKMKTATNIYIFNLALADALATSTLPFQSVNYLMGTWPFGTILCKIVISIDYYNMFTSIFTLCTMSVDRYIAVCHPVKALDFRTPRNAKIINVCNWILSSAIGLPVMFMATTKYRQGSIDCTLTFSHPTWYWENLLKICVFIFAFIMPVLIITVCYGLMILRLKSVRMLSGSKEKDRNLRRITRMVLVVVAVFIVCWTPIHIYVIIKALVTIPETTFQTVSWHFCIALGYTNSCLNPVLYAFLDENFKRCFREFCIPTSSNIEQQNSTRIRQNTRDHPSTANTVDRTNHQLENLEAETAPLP
Summary of the method: as §1

δ-opioid receptor = δ-opioid receptor (Homo sapiens, UniProt P41143)
Chain of δ-opioid receptor (P41143 whole entry): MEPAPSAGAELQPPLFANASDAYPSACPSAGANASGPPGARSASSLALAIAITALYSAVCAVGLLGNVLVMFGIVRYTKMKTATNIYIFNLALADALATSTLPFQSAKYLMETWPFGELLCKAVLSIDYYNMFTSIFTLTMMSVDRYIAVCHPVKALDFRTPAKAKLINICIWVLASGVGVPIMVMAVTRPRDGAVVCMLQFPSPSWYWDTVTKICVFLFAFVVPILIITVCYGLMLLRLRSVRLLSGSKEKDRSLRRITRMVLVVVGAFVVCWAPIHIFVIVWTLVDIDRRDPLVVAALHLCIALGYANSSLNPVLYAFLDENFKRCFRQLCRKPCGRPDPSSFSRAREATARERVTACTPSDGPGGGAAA
Summary of the method: as §1

Chain of κ-opioid receptor (P41145 whole entry): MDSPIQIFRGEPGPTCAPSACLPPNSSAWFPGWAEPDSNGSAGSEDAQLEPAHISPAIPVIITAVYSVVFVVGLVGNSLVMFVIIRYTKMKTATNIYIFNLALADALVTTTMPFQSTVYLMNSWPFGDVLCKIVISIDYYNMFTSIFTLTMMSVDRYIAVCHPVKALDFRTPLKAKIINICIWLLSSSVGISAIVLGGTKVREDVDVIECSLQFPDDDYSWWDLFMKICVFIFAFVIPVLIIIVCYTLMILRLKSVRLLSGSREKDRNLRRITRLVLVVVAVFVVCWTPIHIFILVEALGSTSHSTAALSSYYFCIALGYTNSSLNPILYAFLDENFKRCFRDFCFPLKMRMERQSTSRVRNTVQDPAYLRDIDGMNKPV

With COc1cc2c(cc1O)CC[n+]1cc3c(OC)c(OC)ccc3c(C)c1-2 [DHCB] the EC50 (κ-opioid receptor) was > 500 µM, the “Opioid Agonist (EC50, μM) / μ” value (μ-opioid receptor) was 100 (74~136) μM and the EC50 (δ-opioid receptor) was > 500 µM.
